From ChEMBL document CHEMBL1124033, “N-aryl 3-halogenated azetidin-2-ones and benzocarbacephems, inhibitors of beta-lactamases” (J Med Chem, 1988) come the findings set out here.

Chain of Beta-lactamase TEM (P62593 whole entry): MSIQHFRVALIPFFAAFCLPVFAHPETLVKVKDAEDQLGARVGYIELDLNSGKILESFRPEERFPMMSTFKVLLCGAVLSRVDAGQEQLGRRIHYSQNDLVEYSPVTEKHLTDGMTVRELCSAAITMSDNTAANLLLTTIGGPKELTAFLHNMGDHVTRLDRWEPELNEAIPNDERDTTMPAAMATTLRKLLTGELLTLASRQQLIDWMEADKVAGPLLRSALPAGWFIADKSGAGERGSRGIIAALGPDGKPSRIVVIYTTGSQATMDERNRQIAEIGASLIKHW

The assay has as its target Beta-lactamase TEM (Escherichia coli, UniProt P62593). Nature of the assay: Inhibition constant (Ki) for TEM-1 beta-lactamase. A digest of the protocol: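 Partially purified plasmid pBR322-encoded TEM-1 β-lactamase; computerized microacidimetric assay at pH 7, 37 °C. Time-dependent inactivation was checked by monitoring activity after enzyme preincubation with inhibitor at 1 to 100 concentrations.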
Consider `O=C(O)c1ccc2c(c1)N1C(=O)CC1CC2Cl` (stereo unspecified), for which the Ki worked out at 50 µM.
To `Cc1ccc(C(=O)O)cc1N1CC(Br)(Br)C1=O` belongs 160 µM; to `Cc1ccc(C(=O)O)cc1N1CCC1=O`, 10 µM.
In the case of `Cc1ccc(C(=O)O)cc1N1CC(F)(Br)C1=O` (stereo unspecified), the affinity, expressed as Ki, was 60 µM.
As to `O=C(O)c1ccc2c(c1)N1C(=O)CC1CC2F` (stereo unspecified), the affinity corresponds to a Ki of 39 µM.
Compound `Cc1ccc(C(=O)O)cc1N1CC(F)C1=O` (stereo unspecified) came in with an inhibition constant (Ki) of 20 µM. Compared with the last compound, the Ki is about 1.9-fold lower.
Then `O=C(O)c1ccc2c(c1)N1C(=O)CC1CC2` (stereo unspecified), with 20 µM; and `Cc1ccc(C(=O)O)cc1N1CC(F)(F)C1=O`, with 83 µM; and `Cc1ccc(C(=O)O)cc1N1CC(Br)C1=O` (stereo unspecified), with 40 µM.
Then `Cc1onc(-c2ccccc2Cl)c1C(=O)N[C@@H]1C(=O)N2[C@@H]1SC(C)(C)[C@@H]2C(=O)O` [CLOXACILLIN], with 13 µM.
`CC1(C)S[C@@H]2[C@H](NC(=O)Cc3ccccc3)C(=O)N2[C@H]1C(=O)O` [PENICILLIN G]: the Ki was determined as 20 µM.

One may read the Ki as the equilibrium dissociation constant of an inhibitor or competing ligand from its target. Lower therefore signals a stronger hold on the target.
